Scp-1 inhibitor: blocks human Scp-1 phosphatase activity; Q9GZU7; Recombinant Scp1, phosphopeptide, malachite green phosphate absorbance; inhibition, % at 20 µM; actives 0.88% (n = 340,000);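 active means inhibition above about 50% at 20 µM, limit read from the data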
Target sequence (Q9GZU7 76-261 limits assumed): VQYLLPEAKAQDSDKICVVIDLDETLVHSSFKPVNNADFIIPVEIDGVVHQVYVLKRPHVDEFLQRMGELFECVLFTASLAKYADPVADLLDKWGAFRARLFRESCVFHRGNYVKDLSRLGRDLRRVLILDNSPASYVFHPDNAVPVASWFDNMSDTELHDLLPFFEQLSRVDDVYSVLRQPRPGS
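Incubation: 45 min enzyme reaction at room temperature / System: truncated SCP-1 phosphatase (76-261aa) / Reagent: Phospho 17-mer peptide substrate / Buffer or medium: Acidic Tris acetate buffer with magnesium and detergent / Signal: absorbance at 630 nm / Doses: one concentration, 20 µM, with 1.0% DMSO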
SUMO1-SIM PPI: alters human SUMO1 binding to SIM partners. P63165. SUMO1 binding to a labelled peptide, TR-FRET, 1 h. inhibition, % at 20 µM. actives 0.33% (n = 360,000); in the data active means inhibition above about 37%
Pemphigus Ab inh: inhibitors of pemphigus antibody binding to human desmoglein-3; P32926; DSG3-coupled beads, scFv-anti-DSG3-GFP binding, flow cytometry; hits give low values; binding (percent of control), % at 10 µM; actives 0.48% (n = 310,000);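 active means binding more than 3 SD below its plate's average and above zero; inconclusive means below that plate limit but binding exactly zero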;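 further: hits lower antibody fragment binding to DSG3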
STEP inh: blocks human striatal-enriched tyrosine phosphatase; P54829; recombinant STEP, OMFP fluorogenic substrate, fluorescence; inhibition, % at 20 µM; actives 0.25% (n = 360,000); AID 588621;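 active means inhibition at 20 µM, scaled per plate between control wells, above about 37%, limit read from the data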
Target sequence (P54829 whole entry, looked up): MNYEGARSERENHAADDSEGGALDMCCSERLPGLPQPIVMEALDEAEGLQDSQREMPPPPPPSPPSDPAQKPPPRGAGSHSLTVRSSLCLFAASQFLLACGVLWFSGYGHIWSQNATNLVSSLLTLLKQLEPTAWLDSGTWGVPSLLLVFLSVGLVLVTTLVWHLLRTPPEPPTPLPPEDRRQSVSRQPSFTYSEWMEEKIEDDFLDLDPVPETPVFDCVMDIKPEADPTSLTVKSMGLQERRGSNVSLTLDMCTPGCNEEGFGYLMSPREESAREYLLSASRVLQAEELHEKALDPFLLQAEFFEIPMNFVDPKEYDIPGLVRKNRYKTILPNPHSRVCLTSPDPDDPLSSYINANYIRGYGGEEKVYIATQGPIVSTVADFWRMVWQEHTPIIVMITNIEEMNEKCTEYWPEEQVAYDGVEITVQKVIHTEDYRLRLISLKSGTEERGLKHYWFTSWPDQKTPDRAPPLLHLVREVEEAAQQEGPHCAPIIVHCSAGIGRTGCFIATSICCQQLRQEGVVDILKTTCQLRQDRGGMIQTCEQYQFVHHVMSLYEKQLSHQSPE
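System: STEP phosphatase, cell-free reaction; Buffer or medium: Bis-Tris pH 6.0 buffer with DTT, detergent; Incubation: 20 min at room temperature, dark; Measured by: fluorescence, 480/540 nm.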
LMPTP inh: LMPTP (human) inhibition; recombinant LMPTP-A, OMFP fluorogenic substrate, fluorescence intensity; inhibition, % at 20 µM; actives 0.22% (n = 360,000);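 active means compounds that cut the enzyme signal by at least half of the control window in the single-dose screen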
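Buffer or medium: Bis-Tris pH 6.0, DTT, detergent; Assay system: LMPTP-A enzyme; Quantity: 0.625 nM enzyme; Detection: endpoint fluorescence intensity; Times: 50 min dark incubation at room temperature; Controls: substrate-only low control, DMSO enzyme-plus-substrate high control; Doses: single 20 µM dose; Read-out: percent inhibition versus substrate-only and uninhibited controls; Reagent: 400 µM OMFP.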
Scp-1 conf: confirmation of human Scp-1 phosphatase inhibitors; shares compounds with Scp-1 inhibitor; recombinant SCP-1 catalytic domain, phosphate release, malachite green absorbance; inhibition, % at 20 µM; actives 61% (n = 2,500); AID 540281
Scp-1 MG ctr: counter-screen for Scp-1 inhibitors: colorimetric interference | Colorimetric interference counterscreen, malachite green absorbance 630 nm | shares compounds with Scp-1 inhibitor | 2,500 tested, under 10 active | AID 540313 | apparent inhibition (interference), % at 20 µM;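 further: compounds added after enzyme reaction finished so only phosphate colour detection is probed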
Scp-1 Tm shift: binds human Scp-1, shifting its melting temperature; shares compounds with Scp-1 inhibitor; Recombinant SCP1, Sypro Orange thermal shift Tm; thermal shift relative to vanadate control, % at 40 µM; actives 25% (n = 1,500);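 active means substances whose mean melting-temperature shift, as a percentage of the reference inhibitor's shift, reaches about 5.3%, limit read from the data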
Of the large screens only hits and unclear results are named; the others gave an inactive call (follow-up assays come after a bar, where shown). Sampled rows, rich in hits. Any-hit rate of the full collection: about 1.7%.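 How the source made its calls, unless noted: active means inhibition of at least 30% at 20 µM; inactive means the rest.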

COc1ccc(S(=O)(=O)N2CCC(NC(=O)c3ccccc3)CC2)cc1	none
Cc1c(C(=O)Nc2ccccc2)cn2c(nc3ccccc32)c1C#N	none
CC1CCN(S(=O)(=O)c2cc(C(=O)N3CCN(c4ccccc4)CC3)ccc2Br)CC1	none (no result: Scp-1 inhibitor)
CCc1cccc(C)c1NC(=O)CCCN1C(=O)CN(C)C1=O	Pemphigus Ab inh inconclusive | Scp-1 conf inactive | Scp-1 MG ctr inactive
Cn1c(NN)nc2c1c(=O)n(Cc1ccccc1)c(=O)n2C	Scp-1 inhibitor 68 | Scp-1 conf 62 | Scp-1 MG ctr inactive | Scp-1 Tm shift 9.4
COc1cccc(-c2cc(C(F)(F)F)nc(-n3cc(C)cn3)n2)c1	Scp-1 inhibitor 55 | Scp-1 conf inactive | Scp-1 MG ctr inactive
N#CCC(=O)Nc1ccc(C(=O)OCC(=O)N2CCN(C(=O)c3ccco3)CC2)cc1	Scp-1 inhibitor 90.4 | Scp-1 conf 63.9 | Scp-1 MG ctr inactive | Scp-1 Tm shift inactive
CS(=O)(=O)Cc1ccc(C(=O)N2CCN(C(=O)c3cccs3)CC2)cc1	none (no result: Pemphigus Ab inh)
O=c1c2sc3nc(N4CCOCC4)c4c(c3c2ncn1C(c1ccccc1)c1ccccc1)CCCC4	none
CN(C(=O)Cn1nnc(-c2cccnc2)n1)C1CCCCC1	none (no result: SUMO1-SIM PPI, Pemphigus Ab inh, STEP inh, LMPTP inh)
COCCN(C(=O)COC(=O)CCOc1ccccc1C)c1c(N)n(Cc2ccccc2)c(=O)[nH]c1=O	none
Cc1ccc(S(=O)(=O)N(C)c2ccc(C(=O)NCc3cccnc3)cc2)cc1	Scp-1 inhibitor 79 (no result: Pemphigus Ab inh) | Scp-1 conf inactive | Scp-1 MG ctr inactive
COc1ccc(-c2coc3c(C)c4oc(=O)c(CC(=O)O)c(C)c4cc23)cc1	none
Nn1c(Nc2ccc(Cl)cc2)nncc1=O	none
CCCn1c(N)c(N(CCOC)C(=O)c2cc(S(=O)(=O)N3CCCCCC3)ccc2OC)c(=O)[nH]c1=O	none
Oc1c(Br)cc(/C=N/n2c(-c3ccccc3)n[nH]c2=S)c(O)c1Br	Scp-1 inhibitor 78.7 | Scp-1 conf 88.3 | Scp-1 MG ctr inactive | Scp-1 Tm shift inactive
Cc1cc(Cl)ccc1NC(=O)CCC(=O)N/N=C/c1cc([N+](=O)[O-])ccc1O	Scp-1 inhibitor 55 | Scp-1 conf 66 | Scp-1 MG ctr inactive | Scp-1 Tm shift inactive
CCOc1ccc(C(=O)NCC2CCCN2S(=O)(=O)c2cccs2)cc1 (stereo not given)	none
O=C(Nc1ccccc1)/C(=C1\CCCN1)[N+](=O)[O-]	none
O=C(O)c1ccc(Oc2ccc(S(=O)(=O)c3ccc(C(=O)O)c(C(=O)O)c3)cc2)cc1	Scp-1 inhibitor 54 | Scp-1 conf 41 | Scp-1 MG ctr inactive | Scp-1 Tm shift inactive
COc1ccccc1C(=O)OCc1cc(=O)n2ccsc2n1	none
C[C@@H]1CN(Cc2nc(-c3cnccn3)no2)C[C@H](C)O1	none
CC(C)(C)n1cnnc1Sc1ncccc1[N+](=O)[O-]	none (no result: Pemphigus Ab inh)
CCOc1ccc(N2CC(C(=O)Nc3ccccn3)CC2=O)cc1 (stereo not given)	none
O=C(NN1C(=O)C2C(C1=O)C1C=CC2C12CC2)c1ccc(Cl)cc1 (stereo not given)	none
CC(C)(C)c1cc(CCC(=O)NCc2ccccn2)cc(C(C)(C)C)c1O	none
O=C(N/N=C/c1cccc(O)c1)c1cc(-c2ccc3c(c2)OCO3)n[nH]1	none
O=C(CSc1nnc(Nc2ccccc2F)s1)NC(=O)CN1CCCC1=O	Scp-1 inhibitor 63 | Scp-1 conf 57 | Scp-1 MG ctr inactive | Scp-1 Tm shift inactive
COCCCn1c(=NC(=O)c2ccccc2)c(C#N)cc2c(=O)n3cccc(C)c3nc21	none
O=C(O)CC(Sc1n[nH]c(=S)s1)C(=O)O (stereo not given)	Scp-1 inhibitor 79.2 (no result: Pemphigus Ab inh) | Scp-1 conf 35.6 | Scp-1 MG ctr inactive | Scp-1 Tm shift inactive
C[n+]1cccc(C(=O)NNC(=O)C23CC4CC(CC(C4)C2)C3)c1	Scp-1 inhibitor 102 | Scp-1 conf inactive | Scp-1 MG ctr inactive
COc1ccc(NC(=O)/C(C#N)=C\c2ccc(Br)o2)cc1	Scp-1 inhibitor 94 | Scp-1 conf 58 | Scp-1 MG ctr inactive | Scp-1 Tm shift inactive
CCOC(=O)c1cc(-c2ccc(OC)cc2)nn1-c1ccccc1C(=O)O	Scp-1 inhibitor 61, SUMO1-SIM PPI 69 | Scp-1 conf 42 | Scp-1 MG ctr inactive | Scp-1 Tm shift inactive
Cn1cnc2c(=O)sc3ccccc3c21	none
CC(C)(CNCc1ccccc1)NS(=O)(=O)c1ccc(Cl)cc1	none
O=C(N/N=C/c1ccc(-c2cccc([N+](=O)[O-])c2)o1)c1ccc([N+](=O)[O-])cc1	Scp-1 inhibitor 52 | Scp-1 conf inactive | Scp-1 MG ctr inactive
N#Cc1cc2cc3c(cc2nc1N1CCCCC1)OCCO3	none
Cc1c(O)cc2c(c1O)C(=O)CC(c1ccc(O)cc1)O2 (stereo not given)	Scp-1 inhibitor 58, Pemphigus Ab inh 77 | Scp-1 conf 45 | Scp-1 MG ctr inactive | Scp-1 Tm shift 6.2
CCC1N=C(SC)NC(C)=C1C(=O)c1ccccc1 (stereo not given)	Scp-1 inhibitor 96 | Scp-1 conf inactive | Scp-1 MG ctr inactive
CC(C)(C)NC(=O)NC(=O)CSc1nnc(COc2ccccc2Cl)o1	none (no result: Pemphigus Ab inh)
CCN(CC)C(=O)CSc1ncnc2c(-c3cccs3)nsc12	Scp-1 inhibitor 76 | Scp-1 conf 61 | Scp-1 MG ctr inactive | Scp-1 Tm shift 6.0
Cc1ccc(S(=O)(=O)c2c(C)nn(-c3ccccc3)c2OC(=O)c2ccc(Br)o2)cc1	none
N#C/C(=C\c1ccc[nH]1)C(=O)Nc1ccccc1[N+](=O)[O-]	Scp-1 inhibitor 55 | Scp-1 conf 64 | Scp-1 MG ctr inactive | Scp-1 Tm shift 5.3
Cc1cccc(C(=O)Nc2ccccc2C(=O)Nc2ccc(C(=O)O)cc2)c1	none
COc1ccc(-c2ccc3oc(-c4ccc(OC)cc4)c(C#CC4(O)CCCCC4)c3c2)cc1	Scp-1 inhibitor 73 | Scp-1 conf 42 | Scp-1 MG ctr inactive | Scp-1 Tm shift inactive
CC(C)C[C@H]1CNC(=O)C(=O)N1C[C@H](C)NC(=O)Cc1ccccc1	none | Scp-1 conf inactive | Scp-1 MG ctr inactive
Cc1ccc(C2=CC(c3ccccc3)n3ncnc3N2)cc1 (stereo not given)	none
COc1ccccc1CNC(=O)C1CCCCN1S(=O)(=O)c1ccccc1 (stereo not given)	none
